Measurements taken from publication PMC10596003 (ACS Chemical Biology, 2023).
Where two headings read alike, the source gives them in different places.

Columns and labels:
[1] = biological target: SAMHD1 A1 site (Homo sapiens, UniProt Q9Y3Z3); assay: fluorescence anisotropy competitive binding assay with 5′-FAM-pdGpdGpdG-3′ probe; conditions: competition with 5′ FAM-pdGpdGpdG-3′ probe
[2] = biological target: T1, SAMHD1 (Homo sapiens, UniProt Q9Y3Z3); assay: glutaraldehyde protein cross-linking assay of oligomeric state; conditions: for D (%), dimer / T (%), tetramer: 500 μM ligand, 600 nM SAMHD1; for effect on oligomeric state: 500 μM analog (dGTPαS 100 μM), 0.6 μM SAMHD1
[3] = biological target: T1, SAMHD1; assay: malachite green; type: biochemical; conditions: for IC50: 50 μM GTP and 50 μM dATP, 11-point dose response; for inhibition at 500 µM: read-out: dNTPase inhibition (%, [I] = 500 μM)
[4] = biological target: SAMHD1 binding to ssRNA32 (Homo sapiens, UniProt Q9Y3Z3); assay: fluorescence anisotropy displacement of 5′-FAM-labeled ssRNA32; conditions: read-out: EC50 ssRNA displacement; 1 μM SAMHD1, 0.5 μM ssRNA32
Summary of the method: (§1)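 SAMHD1 (1 μM) was preincubated with 0.5 μM 5′-FAM-labelled 32mer ssDNA or ssRNA; the two strands have identical base sequences. […] SD from triplicate experiments.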

[5] = biological target: SAMHD1 binding to ssDNA32 (Homo sapiens, UniProt Q9Y3Z3); assay: fluorescence anisotropy displacement of 5′-FAM-labeled ssDNA32; conditions: read-out: EC50 ssDNA displacement; 1 μM SAMHD1, 0.5 μM ssDNA32
Summary of the method: as §1

T1 sequence (Q9Y3Z3 whole entry): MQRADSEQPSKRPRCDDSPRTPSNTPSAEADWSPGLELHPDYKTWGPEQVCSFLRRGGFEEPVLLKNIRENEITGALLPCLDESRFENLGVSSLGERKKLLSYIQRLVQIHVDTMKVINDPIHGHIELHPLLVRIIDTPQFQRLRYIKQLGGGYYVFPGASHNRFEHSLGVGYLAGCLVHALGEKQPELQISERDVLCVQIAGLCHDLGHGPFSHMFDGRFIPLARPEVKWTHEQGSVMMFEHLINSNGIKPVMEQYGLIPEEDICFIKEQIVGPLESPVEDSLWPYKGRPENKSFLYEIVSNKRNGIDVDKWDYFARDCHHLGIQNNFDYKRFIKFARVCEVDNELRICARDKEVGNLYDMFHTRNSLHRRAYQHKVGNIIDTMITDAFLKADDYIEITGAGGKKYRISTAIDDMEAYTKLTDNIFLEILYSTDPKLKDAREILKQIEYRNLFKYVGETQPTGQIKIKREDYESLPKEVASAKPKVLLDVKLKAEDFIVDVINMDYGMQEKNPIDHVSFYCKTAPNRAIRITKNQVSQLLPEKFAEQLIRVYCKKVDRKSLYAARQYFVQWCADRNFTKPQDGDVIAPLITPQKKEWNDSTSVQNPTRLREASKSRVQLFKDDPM
SAMHD1 A1 site, sequence (Q9Y3Z3 whole entry): as above
SAMHD1 binding to ssDNA32, sequence (Q9Y3Z3 whole entry): as above
SAMHD1 binding to ssRNA32, sequence (Q9Y3Z3 whole entry): as above

| Structure (SMILES) | Kd ([1]; read-out: binding Kd) | D (%), dimer [2] | T (%), tetramer [2] | Kd ([1]; binding Kd (μM)) | further results |
| --- | --- | --- | --- | --- | --- |
| Nc1nc2c(ncn2[C@H]2C[C@H](OP(=O)(O)O[C@H]3C[C@H](n4cnc5c(N)ncnc54)O[C@@H]3CO)[C@@H](CO)O2)c(=O)[nH]1 [5′-dGpdA-5′] | 70 ± 13 µM | 93% | 0% |  |  |
| Cn1c[n+]([C@@H]2O[C@H](COP(=O)([O-])OP(=O)(O)OP(=O)(O)O)[C@@H](O)[C@H]2O)c2nc(N)[nH]c(=O)c21 [Compound 7-Me-GTP] | > 1000 µM |  |  |  |  |
| Nc1nc2c([nH]c(=O)n2[C@H]2C[C@H](O)[C@@H](CO)O2)c(=O)[nH]1 [Compound 8-oxo-dG, 8-oxo-deoxyguanosine] |  | 37% | 0% | > 1000 µM |  |
| Nc1nc2c(ncn2[C@@H]2O[C@H](COP(=O)(O)O)[C@@H](O)[C@H]2O)c(=O)[nH]1 [GMP] | 110 ± 41 µM | 87% | 0% |  |  |
| Nc1nc2c(ncn2[C@@H]2O[C@H](COP(=O)(O)OP(=O)(O)OP(=O)(O)O)[C@@H](O)[C@H]2O)c(=O)[nH]1 [GTP] | 61 ± 11 µM |  | 30% |  | EC50 [4]: 170 ± 32 µM; EC50 [5]: 89 ± 25 µM; effect on oligomeric state [2]: induced complete dimerization |
| Nc1nc2c(ncn2COCCO)c(=O)[nH]1 [acyclovir] |  | 78% | 0% |  | inhibition at 500 µM [3]: 68 ± 31% |
| Nc1ncnc2c1ncn2[C@H]1C[C@H](O)[C@@H](COP(=O)(O)O)O1 [dAMP] | > 1000 µM | 32% | 0% |  |  |
| Nc1nc2c(ncn2[C@H]2C[C@H](O)[C@@H](CO)O2)c(=O)[nH]1 [dG, deoxyguanosine] |  | 80% | 0% | 79 ± 20 µM | IC50 ([3]; IC50 (μM)): 130 ± 89 µM; inhibition at 500 µM [3]: 65 ± 2.4% |
| Nc1nc2c(ncn2[C@H]2C[C@H](O)[C@@H](COP(=O)(O)OP(=O)(O)O)O2)c(=O)[nH]1 [dGDP] | 130 ± 28 µM | 39% | 56% |  | effect on oligomeric state [2]: induced tetramerization |
| Nc1nc2c(ncn2[C@H]2C[C@H](O)[C@@H](COP(=O)(O)O)O2)c(=O)[nH]1 [dGMP] | 140 ± 43 µM | 91% | 0% |  | IC50 [3]: 110 ± 47 µM |
| Nc1nc2c(ncn2[C@H]2C[C@H](O)[C@@H](COP(O)(=S)OP(=O)(O)OP(=O)(O)O)O2)c(=O)[nH]1 (some centres unmarked) [dGTPαS] |  |  |  |  | effect on oligomeric state [2]: induced tetramerization |

More lines, main results first:

| Kd ([1]; read-out: binding Kd) | D (%), dimer [2] | T (%), tetramer [2] | Kd ([1]; binding Kd (μM)) | Structure (SMILES) | further results |
| --- | --- | --- | --- | --- | --- |
|  | 62% | 0% | > 1000 µM | Nc1nc2c(nc(Br)n2[C@H]2C[C@H](O)[C@@H](CO)O2)c(=O)[nH]1 [Compound 8-bromo-dG, 8-bromo-deoxyguanosine] |  |
|  | 17% | 0% | > 500 µM | O=C(O)c1cccc(-c2cccc(Br)c2)c1 [Compound 1023, 3′-bromobiphenyl-3-carboxylic acid] | IC50 ([3]; IC50 (μM)): 220 ± 150 µM |
| 210 ± 32 µM | 88% | 0% |  | Nc1nc2c(ncn2[C@@H]2O[C@H](COP(=O)(O)OP(=O)(O)O)[C@@H](O)[C@H]2O)c(=O)[nH]1 [GDP] | effect on oligomeric state [2]: can induce dimerization |
|  | 64% | 0% | 500 ± 185 µM | Nc1nc2c(ncn2[C@@H]2O[C@H](CO)[C@@H](O)[C@H]2O)c(=O)[nH]1 [rG, guanosine] | inhibition at 500 µM [3]: 6 ± 8.5% |
